The test system of test [1] is Rattus norvegicus. Nature of the test: Ovulation-inducing activity in androgen-sterilized constant-estrus rat at 0.005 ug, iv. It is filed as functional, organism-based. The essentials:
(§1)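 Androgen-sterilized constant-estrus rats. Doses are given as μg per rat. The readout is ovulation, scored as the number of animals ovulating out of the number treated at each dose. Groups held 3 to 6 rats.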

The test system of test [2] is Rattus norvegicus. Nature of the test: Ovulation-inducing activity in androgen-sterilized constant-estrus rat at 0.01 ug, iv. The format is functional, organism-based. The essentials:
as §1

The test system of test [3] is Rattus norvegicus. Nature of the test: Ovulation-inducing activity in androgen-sterilized constant-estrus rat at 0.25 ug, iv. It is filed as functional, organism-based. The essentials: as §1
The test system of test [4] is Rattus norvegicus. As to the kind of experiment: Ovulation-inducing activity in androgen-sterilized constant-estrus rat at 1.0 ug, iv. It is filed as functional, organism-based. Summed up:
as §1

The test system of test [5] is Rattus norvegicus. As to the kind of experiment: Ovulation-inducing activity in androgen-sterilized constant-estrus rat at 0.125 ug, iv. The format is functional, organism-based. Summed up: as §1
The test system of test [6] is Rattus norvegicus. As to the kind of experiment: Ovulation-inducing activity in androgen-sterilized constant-estrus rat at 0.0025 ug, iv. The format is functional, organism-based. The essentials: as §1
Test [7] deals with Rattus norvegicus. Nature of the test: Ovulation-inducing activity in iv dosed androgen-sterilized constant-estrus rat relative to luliberin. It is filed as functional.
Test [8] has as its system Rattus norvegicus. Nature of the test: Ovulation-inducing activity in androgen-sterilized constant-estrus rat at 0.10 ug, iv. The format is functional, organism-based. Summed up:
as §1

In test [9] the test system is Rattus norvegicus. Nature of the test: Ovulation-inducing activity in androgen-sterilized constant-estrus rat at 10 ug, iv. It is filed as functional, organism-based. The essentials: as §1
For test [10], the system named is Rattus norvegicus. As to the kind of experiment: Ovulation-inducing activity in androgen-sterilized constant-estrus rat at 0.031 ug, iv. The format is functional, organism-based. The essentials:
as §1

Test [11] has as its system Rattus norvegicus. Nature of the test: Ovulation-inducing activity in androgen-sterilized constant-estrus rat at 0.062 ug, iv. It is filed as functional, organism-based. Summed up:
as §1

In test [12] the test system is Rattus norvegicus. Nature of the test: Ovulation-inducing activity in androgen-sterilized constant-estrus rat at 0.05 ug, iv. It is filed as functional, organism-based. Summed up:
as §1

Test [13] has as its system Rattus norvegicus. Nature of the test: Ovulation-inducing activity in androgen-sterilized constant-estrus rat at 0.001 ug, iv. It is filed as functional, organism-based. Summed up:
as §1

Active and inactive are the calls of the source. No cut-off for these calls is given here. Where a SMILES comes first, the peptide text is derived from it. [ ]: non-standard residue; d: D form. The star is where a group is joined. pGlu = O=C1CC[C@@H](C(=O)O)N1; X2 = CN(N*)C(N)=O

Regarding `CC(C)C[C@@H](C(=O)N[C@@H](CCCNC(=N)N)C(=O)N1CCC[C@H]1C(=O)NNC(N)=O)N(C)C(=O)[C@@H](Cc1ccccc1)NC(=O)[C@H](Cc1ccc(O)cc1)NC(=O)[C@H](CO)NC(=O)[C@H](Cc1c[nH]c2ccccc12)NC(=O)[C@H](Cc1cnc[nH]1)NC(=O)[C@@H]1CCC(=O)N1`, in the test on Rattus norvegicus [1], the result was inactive. Also, the result in the test with Rattus norvegicus [2] was Active.
On to `CC(C)C[C@H](NC(=O)CNC(=O)[C@H](Cc1ccc(O)cc1)NC(=O)[C@H](CO)NC(=O)[C@H](Cc1c[nH]c2ccccc12)NC(=O)[C@H](Cc1cnc[nH]1)NC(=O)[C@@H]1CCC(=O)N1)C(=O)N[C@@H](CCCNC(=N)N)C(=O)N1CCC[C@H]1C(=O)NN(C)C(N)=O` ([pGlu]HWSYGLRP-X2), for which the outcome in the test with Rattus norvegicus [3] was inactive. In addition, in the test on Rattus norvegicus [4], the outcome was Active.
For `CCNC(=O)N1CCCN1C(=O)[C@H](CCCNC(=N)N)NC(=O)[C@H](CC(C)C)NC(=O)[C@@H](Cc1ccccc1)NC(=O)[C@H](Cc1ccc(O)cc1)NC(=O)[C@H](CO)NC(=O)[C@H](Cc1c[nH]c2ccccc12)NC(=O)[C@H](Cc1cnc[nH]1)NC(=O)[C@@H]1CCC(=O)N1`, in the test on Rattus norvegicus [5], the result was inactive. The outcome in the test on Rattus norvegicus [4] was Active.
On to `CC(C)C[C@H](NC(=O)[C@@H](Cc1ccccc1)NC(=O)[C@H](Cc1ccc(O)cc1)NC(=O)[C@H](CO)NC(=O)[C@H](Cc1c[nH]c2ccccc12)NC(=O)[C@H](Cc1cnc[nH]1)NC(=O)[C@@H]1CCC(=O)N1)C(=O)N[C@@H](CCCNC(=N)N)C(=O)N1CCC[C@H]1C(=O)NNC(N)=O`, for which, in the test with Rattus norvegicus [6], the outcome was inactive. Moreover, the outcome in the test on Rattus norvegicus [1] was Active. Besides, the “fold change (FC)” value with Rattus norvegicus [7] was 5.
For the compound `CCNC(=O)[C@@H]1CCCN1C(=O)[C@H](CCCNC(=N)N)NC(=O)[C@H](CC(C)C)NC(=O)[C@@H](COC(C)(C)C)NC(=O)[C@H](Cc1ccc(O)cc1)NC(=O)[C@H](CO)NC(=O)[C@H](Cc1c[nH]c2ccccc12)NC(=O)[C@H](Cc1cnc[nH]1)NC(=O)[C@@H]1CCC(=O)N1`, the result with Rattus norvegicus [8] was Active.
On to `CC(C)C[C@H](NC(=O)N(Cc1ccccc1)NC(=O)[C@H](Cc1ccc(O)cc1)NC(=O)[C@H](CO)NC(=O)[C@H](Cc1c[nH]c2ccccc12)NC(=O)[C@H](Cc1cnc[nH]1)NC(=O)[C@@H]1CCC(=O)N1)C(=O)N[C@@H](CCCNC(=N)N)C(=O)N1CCC[C@H]1C(=O)NNC(N)=O`, for which the result in the test with Rattus norvegicus [9] was Active.
For the compound `CC(C)C[C@H](NC(=O)[C@@H](Cc1ccccc1)NC(=O)[C@H](Cc1ccc(O)cc1)NC(=O)[C@H](CO)NC(=O)[C@H](Cc1c[nH]c2ccccc12)NC(=O)[C@H](Cc1cnc[nH]1)NC(=O)[C@@H]1CCC(=O)N1)C(=O)N[C@@H](CCCNC(=N)N)C(=O)N1CCC[C@H]1C(=O)NCC(N)=O`, the outcome in the test with Rattus norvegicus [1] was inactive. Also, in the test with Rattus norvegicus [2], the result was Active.
For `CC(C)C[C@H](NC(=O)[C@@H](Cc1c[nH]c2ccccc12)NC(=O)[C@H](Cc1ccc(O)cc1)NC(=O)[C@H](CO)NC(=O)[C@H](Cc1c[nH]c2ccccc12)NC(=O)[C@H](Cc1cnc[nH]1)NC(=O)[C@@H]1CCC(=O)N1)C(=O)N[C@@H](CCCNC(=N)N)C(=O)N1CCC[C@H]1C(=O)NNC(N)=O`, the outcome in the test with Rattus norvegicus [10] was inactive. Further, the “fold change (FC)” value in the test on Rattus norvegicus [7] is on record as 5. Also, the outcome with Rattus norvegicus [11] was Active.
Turning to `CC(C)C[C@@H](C(=O)N[C@@H](CCCNC(=N)N)C(=O)N1CCC[C@H]1C(=O)NNC(N)=O)N(C)C(=O)[C@@H](Cc1ccccc1)NC(=O)[C@H](Cc1ccc(OC(C)(C)C)cc1)NC(=O)[C@H](CO)NC(=O)[C@H](Cc1c[nH]c2ccccc12)NC(=O)[C@H](Cc1cnc[nH]1)NC(=O)[C@@H]1CCC(=O)N1`, in the test with Rattus norvegicus [7], the “fold change (FC)” value was 5. In addition, the outcome in the test on Rattus norvegicus [8] was Active.
`CC(C)C[C@H](NC(=O)[C@@H](CO)NC(=O)[C@H](Cc1ccc(O)cc1)NC(=O)[C@H](CO)NC(=O)[C@H](Cc1c[nH]c2ccccc12)NC(=O)[C@H](Cc1cnc[nH]1)NC(=O)[C@@H]1CCC(=O)N1)C(=O)N[C@@H](CCCNC(=N)N)C(=O)N1CCC[C@H]1C(=O)NNC(N)=O`: the result with Rattus norvegicus [12] was Active. Further, the result in the test on Rattus norvegicus [13] was inactive.

Values taken from ChEMBL document CHEMBL3244376, “Synthesis and biological activity of highly active alpha-aza analogues of luliberin” (1978).
